Assay outcomes: PubChem, Broad Institute
PAX8 inh HTS – inhibitors of PAX8-driven TPO luciferase reporter, primary screen, RMG-I cells, single concentration; SteadyGlo, 24 h; inhibition, % at 12.6 µM; hit rate 1.2% among 360,000; AID 652154, 2013;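 active = mean replicate inhibition at least 60% with every replicate also reaching 60%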;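 also: luciferase light reporting Pax8 driven TPO promoter activity; plate controls were median of neutral control wells for no effect and mitoxantrone controls for full effect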
FN deposit inh – inhibitors of fibronectin matrix deposition, primary screen, AH1F cells, Alexa488-fibronectin fluorescence, plate reader; AH1F fibroblasts, overnight; inhibition, % at 12.6 µM; hit rate 0.086% among 350,000;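 active = mean inhibition across replicates of 30% or more, regardless of how many single replicates reach that level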;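 also: positive control wells lacked labelled fibronectin entirely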
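Test system: AH1F fibroblast monolayer depositing Alexa488-labelled fibronectin into matrix. Input: 10000 cells per well. Technique: fluorescence, ex 485 nm, em 525 nm. Buffer or medium: DMEM plus 2% serum, read in PBS. Timing: 1 h cell adhesion before compound, then overnight fibronectin incubation. Compound: single dose, pinned. Read-out basis: inhibition from reduced deposited-fibronectin fluorescence.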
HIV Env fusion – inhibitors of HIV-1 Env-driven cell-cell fusion, primary screen, HeLa-JRFL effector, CEM21 target cells, luciferase; AID 651610, 2012; inhibition, % at 12.3 µM; hit rate 1.1% among 360,000;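 active = mean replicate inhibition score of at least 50 and every replicate individually at or above 50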;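 also: 0% = plate neutral controls and 100% = maraviroc near 300 nM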
EWS-Fli inh – EWS/Fli-driven NR0B1 reporter inhibitors, primary screen, A673 cells, NR0B1 luciferase, luminescence, MLPCN library; viability-normalised; inhibition, % at 12.6 µM; hit rate 0.67% among 350,000;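 active = mean inhibition of at least 50% after viability correction, with every replicate also passing that limit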;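 also: firefly luciferase signal divided by Alamar Blue viability fluorescence both relative to DMSO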
Glyco luc inh – increase of ERlucT glycosylation luciferase signal, primary screen, N-linked glycosylation inhibitor project, D54 ERlucT cells, luminescence, set 2 | AID 588692, 2011 | reporter increase, % at 12.5 µM | D54 ERlucT glycosylation luciferase reporter, 24 h; percent of 100 nM tunicamycin response | hit rate 0.23% among 360,000;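 active = mean luciferase reporter signal, scaled so untreated is 0 and the glycosylation-blocking control 100, at or above a set limit in every replicate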;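 also: luciferase carries N-glycosylation sites so blocking glycosylation raises the light; 0% = median of neutral control wells and 100% = median of 100 nM tunicamycin wells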
AF4-AF9 inh – inhibitors of AF4 peptide binding to AF9, primary screen, biochemical, AlphaScreen, biotin-AF4 peptide, FLAG-AF9, single point; hit rate 0.47% among 350,000; inhibition, % at 10 µM; Protein AF-9 (Homo sapiens), P42568;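 active = every replicate reaching a set inhibition limit, whatever the replicate mean, cut at about 25% in these data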;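 also: 0% = plate neutral control median and 100% = total signal loss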
Target sequence (P42568 whole entry, looked up): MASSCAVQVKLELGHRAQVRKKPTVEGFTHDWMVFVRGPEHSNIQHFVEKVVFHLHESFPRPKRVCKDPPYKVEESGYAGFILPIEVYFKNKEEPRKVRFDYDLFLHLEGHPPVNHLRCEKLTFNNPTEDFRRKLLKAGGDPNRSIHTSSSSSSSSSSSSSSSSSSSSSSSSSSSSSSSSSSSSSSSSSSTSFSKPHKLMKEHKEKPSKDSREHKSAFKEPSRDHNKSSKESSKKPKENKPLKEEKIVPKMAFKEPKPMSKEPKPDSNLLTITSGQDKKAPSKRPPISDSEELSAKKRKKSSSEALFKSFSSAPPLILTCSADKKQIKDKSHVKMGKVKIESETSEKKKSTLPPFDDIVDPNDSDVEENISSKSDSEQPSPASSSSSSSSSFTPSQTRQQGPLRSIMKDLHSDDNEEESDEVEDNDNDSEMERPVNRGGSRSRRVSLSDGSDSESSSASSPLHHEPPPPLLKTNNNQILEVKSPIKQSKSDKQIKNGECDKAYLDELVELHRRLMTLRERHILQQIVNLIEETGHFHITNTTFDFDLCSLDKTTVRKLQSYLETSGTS
* marks the source's active call; other numbers are inactive results; . = no result given; [ ] = remark or other dose. Compounds with a hit are over-represented: about 2.5% of the library has one in this group of screens.

SMILES	PAX8 inh HTS	FN deposit inh	HIV Env fusion	EWS-Fli inh	Glyco luc inh	AF4-AF9 inh
O=C(c1ccccc1F)N1CC2(C1)[C@H](c1ccccc1)[C@H](CO)N2CC1CC1	-11	-2	.	5	.	-1
COc1ccc2ccccc2c1/C=N/Nc1ccc(Cl)c(C(=O)O)c1	-34	-3	-23	-57	7	2
CCOC(=O)Cc1c(C)nc2c(-c3ccc(OC)cc3)c(C)nn2c1C	.	18	64*	.	-2	.
C[C@H](CO)N1C[C@H](C)[C@@H](CN(C)S(=O)(=O)c2cccs2)Oc2ccc(NC(=O)Cc3ccccc3)cc2CC1=O	-6	-9	46[16.7 µM]	5	.	-6
COc1ccccc1Cc1c(C(C)(C)C)nc2c3ccccc3ccn12	65*	-12	25	8	-2	3
CCN(CC)CCCN(C(=O)c1ccc(Br)cc1)c1nc(-c2ccc(OC)cc2)cs1	30	1	17	23	-8	31*
C[C@H](CO)N1C[C@H](C)[C@H](CN(C)C(=O)Nc2ccc(C(F)(F)F)cc2)OCCCC[C@H](C)Oc2ccc(NS(=O)(=O)c3cccs3)cc2C1=O	66*	.	17[16.7 µM]	8	.	-2
CCC(C)(C)NC(=O)c1ccc(Sc2nncn2C)c([N+](=O)[O-])c1	-7	3	19	7	-1	5
COc1ccc(COc2cc(-c3cccc(OC)c3)nc3ccc(NC(=O)c4ccc(OC)cc4)cc23)cc1	78*	-17	-9	48	14	1
O=C(C[C@@H]1CC[C@@H](NC(=O)Nc2ccccc2F)[C@@H](CO)O1)NCc1ccccc1	0	.	-7[16.7 µM]	1	.	-4
C[C@@H]1CN([C@H](C)CO)S(=O)(=O)c2ccc(C#Cc3ccccc3F)cc2O[C@@H]1CN(C)CC1CCOCC1	37	.	-6[16.7 µM]	-15	.	5
Cc1ccc(NC(=O)CSc2nsc(SCC(=O)Nc3ccc(C)cc3C)c2C#N)c(C)c1	-6	5	5	10	30*	-1
CCOC(=O)CNc1ncc(C(F)(F)F)cc1Cl	6	-2	7	-5	2	-3
Cc1ccccc1NC(=O)CN1C(=O)C2C3CC(C(Br)C3Br)C2C1=O (stereo not given)	63*	4	49	5	-2	6
NCC[C@H]1CC[C@@H](NC(=O)C2CCCC2)[C@@H](CO)O1	8	.	-11[16.7 µM]	-3	.	-2
O=C([C@@H]1[C@@H](CO)[C@@H]2Cn3c(ccc(-c4cccnc4)c3=O)[C@@H]2N1CCC(F)(F)F)N1CCOCC1	-3	.	8[16.7 µM]	1	.	-3
Cc1ccccc1-c1cnc2c(c1)C(=O)N([C@@H](C)CO)C[C@H](C)[C@@H](CN(C)C(=O)c1ccc(F)cc1)O2	.	-4	8[16.7 µM]	-2	.	-1
O=C(N[C@@H]1CC[C@@H](CCNS(=O)(=O)c2ccc(F)cc2)O[C@H]1CO)C1CC1	-3	-9	-1[16.7 µM]	2	.	-1
O=C(N[C@H]1CC[C@H](CCn2cc(C3(O)CCCC3)nn2)O[C@H]1CO)C1CCOCC1	-3	2	-17[16.7 µM]	6	.	-2
COc1ccc(C2CC(=O)Oc3c(C(CCN4CCN(c5ccccc5)CC4)c4ccc(N(C)C)cc4)c(OC)cc(OC)c32)cc1 (stereo not given)	5	1	-16	-1	1	14
COc1ccccc1NC1=Nc2cccc3cccc1c23	91*	-12	-5	-12	1	12
Cc1ccc(NC(=O)NC(=O)COc2ccc(Cl)cc2Cl)c(C)c1	117*	4	.	-1	4	-3
CCn1c(/C=C/Nc2ccccc2)[n+](CC)c2cc(Cl)c(Cl)cc21	32	-3	.	69*	-3	4
Cc1ccc(S(=O)(=O)N2C[C@H]3n4c(=O)ccc(=O)n4C[C@H](OC(=O)NCC4CCCCC4)[C@@]3(O)C2)cc1	73*	-5	25	40	4	3
COc1ccc2nc3cc(Cl)ccc3c(Nc3cc(CN4CCCC4)c(O)c(CN4CCCC4)c3)c2n1	19	2	-423	43	-17	47*
SMILES	PAX8 inh HTS	FN deposit inh	HIV Env fusion	EWS-Fli inh	Glyco luc inh	AF4-AF9 inh
COC(=O)C1=CN(c2ccc(OC)cc2OC)C(N)=C(C#N)C1c1cccc([N+](=O)[O-])c1 (stereo not given)	28	0	-70	57*	.	5
Cc1ccc(S(=O)(=O)N(C)C[C@@H]2Oc3ccc(NC(=O)Cc4ccccc4)cc3C(=O)N([C@H](C)CO)C[C@H]2C)cc1	24	.	.	1	.	0
O=C(Nc1ccc2c(c1)[C@@H]1C[C@@H](CC(=O)N3CCc4ccccc4C3)O[C@@H](CO)[C@@H]1O2)C1CCC1	13	-16	17[16.7 µM]	10	.	2
COc1ccc(NC(=O)Nc2cnccn2)c(OC)c1	-18	4	57*	-13	3	1
CO[C@@H]1CN(C)C(=O)c2cc(NC(=O)C3CC3)ccc2OC[C@@H](C)N(Cc2nccs2)C[C@H]1C	-5	1	.	-5	.	-2
COc1ccc(-c2ccc3c(c2)[C@@H]2[C@@H](CCN2C(=O)Cc2ccccc2)[C@@H](CO)N3C)cc1	19	20	.	-3	.	.
CC1=[N+](C)c2c(ccc3cccnc23)C1(C)C	85*	-45	34	20	12	29*
COc1ccc(C(C)NC(=O)c2ccc(Br)cc2)cc1OC (stereo not given)	138*	3	.	6	2	2
C[C@@H]1CCCCO[C@@H](CN(C)Cc2ccc3c(c2)OCO3)[C@@H](C)CN([C@H](C)CO)C(=O)c2cc(NC(=O)Nc3cccc4ccccc34)ccc2O1	-5	.	11[16.7 µM]	2	.	.
CN(c1cccc(NC(=O)CSc2ccc(Cl)cc2)c1)S(C)(=O)=O	.	-2	61*	.	1	.
CC1CCN(C(=O)c2cccc(S(=O)(=O)N3CCN(c4ccccc4)CC3)c2)CC1	-17	3	20	2	0	-2
CC[C@@]12C(=O)N(c3ccc(C)cc3)C(=O)N1[C@H](c1ccc(OC)cc1)[C@@H]1C(=O)N(C(C)(C)C)C(=O)[C@@H]12	-5	-2	80*	-17	-2	-1
